Measured values from ChEMBL document CHEMBL4261499, “Chiral disubstituted piperidinyl ureas: a class of dual diacylglycerol lipase-α and ABHD6 inhibitors” (Medchemcomm, 2017).
pIC50: −log10 of the molar value.

What was measured:
[1] = target: T1, Diacylglycerol lipase-alpha (Homo sapiens, UniProt Q9Y4D2); experiment: Inhibition of recombinant human DAGLalpha expressed in HEK293 cells using PNP-butyrate as substrate pretreated for 20 to 30 mins followed by substrate addition measured every 60 secs for 20 mins by colorimetric method; format: cell-based
T1 sequence (Q9Y4D2 whole entry): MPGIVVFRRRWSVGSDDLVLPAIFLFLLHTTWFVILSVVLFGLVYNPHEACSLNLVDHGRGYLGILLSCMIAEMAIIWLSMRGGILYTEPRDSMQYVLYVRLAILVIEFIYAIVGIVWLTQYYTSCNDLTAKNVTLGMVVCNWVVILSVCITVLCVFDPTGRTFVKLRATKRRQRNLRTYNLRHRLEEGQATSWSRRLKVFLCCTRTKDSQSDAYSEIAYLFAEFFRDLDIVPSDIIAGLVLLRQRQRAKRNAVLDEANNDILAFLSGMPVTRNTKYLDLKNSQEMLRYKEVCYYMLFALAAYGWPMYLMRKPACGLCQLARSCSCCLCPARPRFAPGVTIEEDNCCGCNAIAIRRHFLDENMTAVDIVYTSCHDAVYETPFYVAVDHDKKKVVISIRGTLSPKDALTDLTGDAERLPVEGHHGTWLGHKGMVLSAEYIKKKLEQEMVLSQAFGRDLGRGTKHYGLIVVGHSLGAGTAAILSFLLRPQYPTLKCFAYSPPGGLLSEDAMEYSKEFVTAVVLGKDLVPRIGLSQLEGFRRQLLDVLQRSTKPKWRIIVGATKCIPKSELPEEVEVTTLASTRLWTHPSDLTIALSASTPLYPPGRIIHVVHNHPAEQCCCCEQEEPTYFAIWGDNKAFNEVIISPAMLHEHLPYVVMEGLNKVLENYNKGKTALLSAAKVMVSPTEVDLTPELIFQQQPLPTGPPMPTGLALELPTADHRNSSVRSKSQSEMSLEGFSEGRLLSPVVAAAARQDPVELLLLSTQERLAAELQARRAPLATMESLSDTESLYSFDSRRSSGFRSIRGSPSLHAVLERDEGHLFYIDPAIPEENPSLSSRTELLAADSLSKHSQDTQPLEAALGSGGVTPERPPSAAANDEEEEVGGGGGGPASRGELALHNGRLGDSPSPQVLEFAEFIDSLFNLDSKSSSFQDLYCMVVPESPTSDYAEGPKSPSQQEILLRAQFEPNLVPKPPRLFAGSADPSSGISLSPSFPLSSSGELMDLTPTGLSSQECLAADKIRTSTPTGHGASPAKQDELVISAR
In short: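 Membrane fraction from HEK293T cells transiently transfected with human DAGLα (PEI transfection, harvested at 72 h). Membranes used at 0.05 μg μL-1 final protein in 50 mM HEPES pH 7.2. Colorimetric readout of para-nitrophenylbutyrate hydrolysis. pIC50 ± SEM.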

[2] = target: T2, Monoacylglycerol lipase ABHD6 (Homo sapiens, UniProt Q9BV23); experiment: Inhibition of recombinant human ABHD6 expressed in HEK293 cells by AmplifuTM red dye based fluorescence assay; format: cell-based
T2 sequence (Q9BV23 whole entry): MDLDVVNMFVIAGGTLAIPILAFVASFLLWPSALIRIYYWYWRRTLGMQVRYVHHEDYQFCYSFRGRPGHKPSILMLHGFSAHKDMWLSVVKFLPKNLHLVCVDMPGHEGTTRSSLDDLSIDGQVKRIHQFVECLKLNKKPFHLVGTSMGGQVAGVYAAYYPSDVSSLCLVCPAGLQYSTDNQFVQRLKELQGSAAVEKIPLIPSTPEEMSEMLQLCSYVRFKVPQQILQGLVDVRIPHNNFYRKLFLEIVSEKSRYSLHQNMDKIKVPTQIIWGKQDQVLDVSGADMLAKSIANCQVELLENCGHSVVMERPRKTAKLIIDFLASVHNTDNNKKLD
In short: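 Membranes from transiently transfected HEK293T cells expressing human ABHD6, 40 μg mL-1 final protein. Real-time coupled fluorescence assay with natural substrate 2-AG (25 μM). Glycerol released is detected via glycerol kinase, glycerol-3-phosphate oxidase and HRP (0.2 U mL-1 each), 0.125 mM ATP and 10 μM Amplifu Red. Assay contains 5% DMSO and 0.5% acetonitrile. pIC50 ± SEM.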

[3] = target: T3, Diacylglycerol lipase-alpha (Mus musculus) (UniProt Q6WQJ1); experiment: Inhibition of MB064 labelling of DAGLalpha in mouse brain homogenates at 10 uM pretreated for 30 mins followed by MB064 addition and measured after 20 mins by activity based protein profiling assay relative to control; format: tissue-based
T3 sequence (whole entry): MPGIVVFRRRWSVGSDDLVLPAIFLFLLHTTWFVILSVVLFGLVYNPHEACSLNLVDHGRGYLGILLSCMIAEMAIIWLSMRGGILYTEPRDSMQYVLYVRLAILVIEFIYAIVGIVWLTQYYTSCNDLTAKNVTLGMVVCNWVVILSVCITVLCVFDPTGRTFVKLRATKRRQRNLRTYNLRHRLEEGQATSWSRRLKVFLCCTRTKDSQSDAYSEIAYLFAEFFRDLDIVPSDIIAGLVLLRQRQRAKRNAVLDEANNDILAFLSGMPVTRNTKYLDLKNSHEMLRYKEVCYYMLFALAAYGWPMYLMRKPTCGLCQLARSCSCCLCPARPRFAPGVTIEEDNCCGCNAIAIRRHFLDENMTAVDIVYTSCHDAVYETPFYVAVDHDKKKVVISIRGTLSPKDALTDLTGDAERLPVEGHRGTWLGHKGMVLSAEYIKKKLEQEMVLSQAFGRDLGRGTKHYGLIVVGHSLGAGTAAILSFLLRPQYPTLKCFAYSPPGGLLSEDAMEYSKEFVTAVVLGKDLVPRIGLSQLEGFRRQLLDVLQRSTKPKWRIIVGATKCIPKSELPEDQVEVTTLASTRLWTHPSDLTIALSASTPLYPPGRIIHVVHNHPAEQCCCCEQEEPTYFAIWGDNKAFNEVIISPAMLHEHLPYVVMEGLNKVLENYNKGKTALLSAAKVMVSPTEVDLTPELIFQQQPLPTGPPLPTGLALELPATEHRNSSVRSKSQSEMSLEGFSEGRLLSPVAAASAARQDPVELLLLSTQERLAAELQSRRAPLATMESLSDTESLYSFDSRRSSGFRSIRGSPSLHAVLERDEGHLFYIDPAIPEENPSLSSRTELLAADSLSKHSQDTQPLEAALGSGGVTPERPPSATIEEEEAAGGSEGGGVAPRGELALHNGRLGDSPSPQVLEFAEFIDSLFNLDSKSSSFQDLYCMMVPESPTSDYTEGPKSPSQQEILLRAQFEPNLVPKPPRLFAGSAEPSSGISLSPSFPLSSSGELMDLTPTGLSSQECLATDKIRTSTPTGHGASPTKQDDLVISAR
In short: (§1)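 Mouse brain membrane proteome preincubated 30 min with inhibitor (10 μM), then labelled with MB064 probe (0.25 μM, 20 min). Readout by gel-based competitive ABPP. Band intensities corrected for protein loading per lane from Coomassie staining. Means ± SEM, n = 3.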

[4] = target: T4, Monoacylglycerol lipase ABHD6 (Mus musculus) (UniProt Q8R2Y0); experiment: Inhibition of MB064 labelling of ABHD6 in mouse brain homogenates at 10 uM pretreated for 30 mins followed by MB064 addition and measured after 20 mins by activity based protein profiling assay relative to control; format: tissue-based; in short: as §1
T4 sequence (whole entry): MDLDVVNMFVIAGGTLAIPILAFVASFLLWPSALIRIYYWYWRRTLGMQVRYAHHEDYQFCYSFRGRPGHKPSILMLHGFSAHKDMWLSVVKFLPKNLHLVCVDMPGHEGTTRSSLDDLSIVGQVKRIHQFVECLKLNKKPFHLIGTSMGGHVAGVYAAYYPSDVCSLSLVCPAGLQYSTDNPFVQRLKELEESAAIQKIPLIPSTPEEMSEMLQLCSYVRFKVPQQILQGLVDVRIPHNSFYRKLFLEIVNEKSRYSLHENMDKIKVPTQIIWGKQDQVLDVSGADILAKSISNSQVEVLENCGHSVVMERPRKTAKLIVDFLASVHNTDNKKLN

Row | pIC50 [1] | pIC50 [2] | inhibition [3] | inhibition [4] | Compound
1 | < 5.00 | < 5.00 |  |  | O=C(Oc1ccc([N+](=O)[O-])cc1)N1CCC=C[C@@H]1COCc1ccccc1
2 | < 5.00 | 6.10 | 6% | 18% | O=C(N1CC=C[C@@H](O)[C@@H]1COCc1ccccc1)n1cc(-c2ccc(-c3ccccc3)cc2)nn1
3 | 5.90 | 7.00 | 30% | 84% | O=C(N1CCC=C[C@H]1COCc1ccccc1)n1cc(-c2ccc(-c3ccccc3)cc2)nn1
4 | < 5.00 | 6.60 | 18% | 83% | O=C(N1CC=C[C@@H](O)[C@H]1COCc1ccccc1)n1cc(-c2ccc(-c3ccccc3)cc2)nn1
5 | < 5.00 | < 5.00 |  | -3% | O=C(N1CCC=C[C@@H]1COCc1ccccc1)n1ccc(-c2ccc(-c3ccccc3)cc2)n1
6 | < 5.00 | < 5.00 | -3% | -3% | O=C(N1CCC=C[C@@H]1COCc1ccccc1)n1ccc(-c2ccc(Br)cc2)n1
7 | 7.60 | 8.30 | 87% | 95% | O=C(N1C[C@H](O)C=C[C@@H]1COCc1ccccc1)n1cc(-c2ccc(-c3ccccc3)cc2)nn1
8 | < 5.00 | 6.50 | 5% | 50% | O=C(N1C[C@H](O)C=C[C@H]1COCc1ccccc1)n1cc(-c2ccc(-c3ccccc3)cc2)nn1
9 | 7.80 | 8.50 | 92% | 96% | O=C(N1C[C@H](O)C=C[C@@H]1Cc1ccccc1)n1cc(-c2ccc(-c3ccccc3)cc2)nn1
10 | < 5.00 | < 5.00 | -9% |  | O=C(N1CCC=C[C@@H]1COCc1ccccc1)n1cnc(-c2ccc(Br)cc2)c1
11 | < 5.00 | < 5.00 |  |  | O=C(N1CCC=C[C@@H]1COCc1ccccc1)n1cnc(-c2ccc(-c3ccccc3)cc2)c1

Row | Compound | pIC50 [1] | pIC50 [2] | inhibition [3] | inhibition [4]
12 | O=C(N1CCC=C[C@H]1Cc1ccccc1)n1cc(-c2ccc(-c3ccccc3)cc2)nn1 | 7.10 | 7.60 | 83% | 90%
13 | O=C(N1CCCC[C@@H]1Cc1ccccc1)n1cc(-c2ccc(-c3ccccc3)cc2)nn1 |  |  | 99% | 95%
14 | O=C(N1CCC=C[C@@H]1COCc1ccccc1)n1cnc(-c2ccc(-c3ccccc3)cc2)n1 | < 5.00 | < 5.00 | 0% | 
15 | O=C(N1CCC=C[C@@H]1Cc1ccccc1)n1cc(-c2ccc(-c3ccccc3)cc2)nn1 | 9.10 | 8.60 | 99% | 96%
